For one compound, IC50 and inhibition results are on record in ChEMBL document CHEMBL3576845, “Discovery of Novel Multiacting Topoisomerase I/II and Histone Deacetylase Inhibitors” (ACS Med Chem Lett, 2015).

Assay [1] addresses T1, Protein deacetylase HDAC6 (Homo sapiens, UniProt Q9UBN7).
T1 sequence (Q9UBN7 whole entry): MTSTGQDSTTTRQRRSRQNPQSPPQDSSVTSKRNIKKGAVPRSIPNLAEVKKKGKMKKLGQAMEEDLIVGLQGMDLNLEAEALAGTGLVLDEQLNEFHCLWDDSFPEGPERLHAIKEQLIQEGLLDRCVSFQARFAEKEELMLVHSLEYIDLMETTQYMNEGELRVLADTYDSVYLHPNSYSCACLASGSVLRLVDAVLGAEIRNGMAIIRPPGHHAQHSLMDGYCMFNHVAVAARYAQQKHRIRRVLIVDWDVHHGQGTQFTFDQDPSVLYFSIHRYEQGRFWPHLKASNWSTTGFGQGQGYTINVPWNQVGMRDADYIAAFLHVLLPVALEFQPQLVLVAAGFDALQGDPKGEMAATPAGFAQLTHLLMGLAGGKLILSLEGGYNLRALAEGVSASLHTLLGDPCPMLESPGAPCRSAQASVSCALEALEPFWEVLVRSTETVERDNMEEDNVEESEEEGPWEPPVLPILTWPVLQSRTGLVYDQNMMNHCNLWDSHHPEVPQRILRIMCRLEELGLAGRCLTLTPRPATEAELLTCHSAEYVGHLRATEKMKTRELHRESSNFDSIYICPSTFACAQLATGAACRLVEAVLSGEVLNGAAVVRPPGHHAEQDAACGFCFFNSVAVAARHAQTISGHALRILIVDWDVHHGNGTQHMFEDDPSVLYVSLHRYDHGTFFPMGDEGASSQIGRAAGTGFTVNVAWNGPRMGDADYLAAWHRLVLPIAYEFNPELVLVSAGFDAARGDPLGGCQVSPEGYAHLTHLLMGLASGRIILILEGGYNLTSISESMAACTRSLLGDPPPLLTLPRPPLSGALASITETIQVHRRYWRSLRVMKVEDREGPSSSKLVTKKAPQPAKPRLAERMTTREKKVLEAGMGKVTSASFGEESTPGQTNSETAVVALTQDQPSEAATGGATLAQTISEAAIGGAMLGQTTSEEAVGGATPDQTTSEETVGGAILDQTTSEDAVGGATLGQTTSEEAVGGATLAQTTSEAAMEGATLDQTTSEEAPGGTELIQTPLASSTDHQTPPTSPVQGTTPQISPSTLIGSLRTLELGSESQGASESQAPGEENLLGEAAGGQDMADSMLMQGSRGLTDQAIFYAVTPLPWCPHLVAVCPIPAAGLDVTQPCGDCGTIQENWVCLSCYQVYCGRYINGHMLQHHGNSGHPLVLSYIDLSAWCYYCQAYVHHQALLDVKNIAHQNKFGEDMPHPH
The assay is described as follows: Inhibition of recombinant N-terminal GST-tagged full length human HDAC6 expressed in baculovirus infected insect Sf9 cells using fluorogenic HDAC substrate 3 after 30 mins by fluorescence assay.

The target in assay [2] is Histone deacetylase (Homo sapiens) (UniProt Q13547+O15379+Q9UBN7+Q92769+Q9UQL6+Q8WUI4+Q9BY41+Q96DB2+P56524+Q9UKV0+Q969S8). The assay is described as follows: Inhibition of HDAC in human HCT116 cells assessed as induction of histone H3 hyperacetylation at 2.5 to 5 uM after 24 to 48 hrs by Western blot analysis. Type of assay: cell-based. The conditions noted are these: HCT-116. Put shortly: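 HCT116 cells treated 24 h with compound at 2.5 or 5 μM alongside an untreated control; lysates probed by Western blot for acetylated histone H3.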

A further assay has as its system MDA-MB-231. The assay can be described thus: Cytotoxicity against human MDA-MB-231 cells assessed as growth inhibition after 72 hrs by MTT assay. The class given is functional, cell-based. The settings on record: MDA-MB-231, 72 h. (In general: Formazan colour is commonly taken as a measure of viable cells.)

Calls of active or inactive are those of the source. No cut-off for these calls is given here.

For the compound `CN1c2ccc(NCc3ccc(-c4noc(CCCCCCC(=O)NO)n4)cc3)cc2C(=O)N2CCc3c([nH]c4ccc(O)cc34)C21` (stereo not drawn), the IC50 in assay [1] was found to be 0.013 µM; in the assay on MDA-MB-231, 2.3 µM. In addition, the inhibition result in assay [2] is “Active”.

As a reminder, the IC50 is the concentration that gives 50% inhibition.
